Source: ChEMBL document CHEMBL1275503, “Characterization of an ABCG-like transporter from the protozoan parasite Leishmania with a role in drug resistance and transbilayer lipid movement” (Antimicrob Agents Chemother, 2008)

What was measured:
Type in all cases: functional, organism-based
[1] = test system: Leishmania infantum; test: Antileishmanial activity against Leishmania infantum promastigotes overexpressing LiABCG6 assessed as cell viability after 72 hrs by MTT assay
Summary of the method: (§1)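 L. infantum promastigotes (strain MHOM/ES/1993/BCN-99) grown at 28°C in modified RPMI 1640 with 20% heat-inactivated fetal bovine serum. Drug sensitivity was measured by MTT-based assay. IC50 was taken as the drug concentration giving half-maximal inhibition of cellular growth rate.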

[2] = test system: Leishmania infantum; test: Antileishmanial activity against GFP-tagged at COOH terminus Leishmania infantum promastigotes overexpressing LiABCG6 assessed as cell viability after 72 hrs by MTT assay; summary of the method: as §1
[3] = test system: Leishmania infantum; test: Antileishmanial activity against GFP-tagged at NH2 terminus Leishmania infantum promastigotes overexpressing LiABCG6 assessed as cell viability after 72 hrs by MTT assay; summary of the method: as §1

| Structure (SMILES) | IC50 [1] [µM] | IC50 [2] [µM] | IC50 [3] [µM] |
| --- | --- | --- | --- |
| CC[C@@]1(O)C(=O)OCc2c1cc1n(c2=O)Cc2cc3ccccc3nc2-1 [CAMPTOTHECIN] | 34.4 | – | – |
| CCN(CC)CCCC(C)Nc1ccnc2cc(Cl)ccc12 (configuration not stated) [CHLOROQUINE] | 24.1 | – | – |
| CCCCCCCCCCCCCCCCCCOCC(COP(=O)([O-])OCC[N+](C)(C)C)OC (configuration not stated) [EDELFOSINE] | 11.3 | 12.9 | 4.8 |
| CC(=O)N1CCN(c2ccc(OCC3COC(Cn4ccnc4)(c4ccc(Cl)cc4Cl)O3)cc2)CC1 (configuration not stated) [KETOCONAZOLE] | 19.3 | – | – |
| OC(c1cc(C(F)(F)F)nc2c(C(F)(F)F)cccc12)C1CCCCN1 (configuration not stated) [MEFLOQUINE] | 7 | – | – |
| CCCCCCCCCCCCCCCCOP(=O)([O-])OCC[N+](C)(C)C [MILTEFOSINE] | 12.9 | 13.6 | 5.6 |
| CCCCCCCCCCCCCCCCCCOP(=O)([O-])OC1CC[N+](C)(C)CC1 [PERIFOSINE] | 11 | 12.2 | 4.2 |
| COc1cc(NC(C)CCCN)c2ncccc2c1 (configuration not stated) [PRIMAQUINE] | 54.9 | – | – |
| CCN(CC)CCCCCCNc1cc(OC)cc2c(C)ccnc12 [SITAMAQUINE] | 14.3 | 15.2 | 7.8 |
